PolyA inh – yeast polyadenylation inhibition | activity score, % at 12 µM | S. cerevisiae SKY197-pL101 polyadenylation reporter, beta-gal luminescence; efflux-impaired pdr1/pdr3 knockout yeast; score 100 = 6 SD above DMSO | 300,000 tested, 0.02% active;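 active means lowest replicate activity score at least 50, where 100 means six control SD above control mean; inconclusive means lowest score under 50 but half or more replicates reach 50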;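 further: yeast exposed to compound for 9 h at 30 °C; higher score means more reporter readthrough which indicates perturbed polyadenylation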
T cruzi inh – blocks replication of Trypanosoma cruzi; T. cruzi beta-gal in NIH3T3, luminescence, 90 h; inhibition, % (no concentration beside the values); 300,000 tested, 1.4% active;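 active means mean inhibition across valid replicates above about 55%, limit read from the data; inconclusive means mean below that limit but half or more replicates reach it; inactive means mean below it, under half of replicates reach it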;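 further: signal also drops with host cell toxicity which is not excluded here; higher percent means less beta-gal luminescence so fewer parasites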
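Read-out: Parasite load inhibition, % | Test system: Mouse NIH/3T3 fibroblasts infected with β-gal-expressing T. cruzi Tulahuen C4 | Amount: 5,000 cells/well | Medium: DMEM, 2% fetal bovine serum | Signal: GalScreen β-gal luminescence, detergent lysis, 60 min | Timing: 3 h attach, ≥90 h co-culture | Also added: Tulahuen C4 trypomastigotes, 5000/well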
CHT allo act – allosteric activators of human choline transporter CHT. Q9GZV3. CHT-expressing cells, membrane potential dye, choline EC20; active compounds read high; LV-AA mutant CHT in HEK293 cells. B-score at 10 µM. 310,000 tested, 0.49% active;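 active means initial fluorescence not abnormally high and integrated response B-score, plate-corrected, over 3 SD above library mean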
Target sequence (Q9GZV3 whole entry, looked up): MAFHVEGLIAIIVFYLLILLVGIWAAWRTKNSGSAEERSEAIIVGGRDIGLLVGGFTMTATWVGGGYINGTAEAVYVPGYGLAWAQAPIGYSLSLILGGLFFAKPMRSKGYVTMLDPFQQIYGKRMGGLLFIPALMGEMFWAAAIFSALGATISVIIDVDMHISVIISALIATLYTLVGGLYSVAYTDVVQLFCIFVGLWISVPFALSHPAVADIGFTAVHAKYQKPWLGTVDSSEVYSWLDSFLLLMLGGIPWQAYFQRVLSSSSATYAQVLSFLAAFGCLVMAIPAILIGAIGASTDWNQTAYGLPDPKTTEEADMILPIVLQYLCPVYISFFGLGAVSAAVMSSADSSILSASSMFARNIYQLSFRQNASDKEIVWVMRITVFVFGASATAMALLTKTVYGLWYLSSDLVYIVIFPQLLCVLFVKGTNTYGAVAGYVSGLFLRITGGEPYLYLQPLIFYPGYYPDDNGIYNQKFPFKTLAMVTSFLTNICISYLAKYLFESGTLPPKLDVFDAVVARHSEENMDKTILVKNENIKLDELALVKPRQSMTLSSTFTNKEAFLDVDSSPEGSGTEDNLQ
CHT block – inhibits the human high affinity choline transporter; Q9GZV3; CHT-expressing cells, membrane potential dye, choline response; active compounds read low; B-score at 10 µM; 310,000 tested, 0.86% active; AID 488975;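 active means B-score over 3 SD under the library average, and starting fluorescence ratio not unusually high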;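 further: choline stimulus applied at its EC90 after an EC20 pre-addition; B-score computed on integrated fluorescence ratio after choline addition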
CHT act confirm – human CHT activation, confirmatory screen | shares compounds with CHT allo act | CHT-expressing cells, membrane potential dye fluorescence (FDSS); % of choline EC20–EC90 response window; HEK293 expressing CHT LV-AA mutant; choline added at its EC20 | activation, % at 10 µM | 2,500 tested, 91% active | AID 504833;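 active means primary screen active, with duplicate mean activation above negative control mean plus 3 SD, cut at about 11% in these data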
HEK293 MP dye – activity in parental HEK293 cells lacking CHT; ratio readout change at 10 µM, hits read low; shares compounds with CHT allo act; membrane potential dye fluorescence (FDSS); measured after EC20 choline addition; 2,500 tested, 62% active;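 active means duplicate-averaged ratio beyond 3 SD from buffer wells, up or down, though filed actives are nearly all decreases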
Hits are given with their value; 0 = inactive; ? = inconclusive; - = not tested or not shown. Sampled rows, rich in hits. Any-hit rate of the full collection: about 2.6%.

SMILES	PolyA inh	T cruzi inh	CHT allo act	CHT block	CHT act confirm	HEK293 MP dye
COc1c(N2CCNC(C)C2)c(F)cc2c(=O)c(C(=O)O)cn(C3CC3)c12 (stereo not given)	0	0	6.7	0	36	-45
CCN(CC)c1nc2ccccc2c(N)c1-c1ccccc1	0	0	0	0	-	-
CC1(C)CC(NC(=O)c2cc(Cl)ccc2Cl)CC(C)(C)N1	0	0	0	0	-	-
Cc1cccc(-c2cc3nc(C)cc(NCCCn4ccnc4)n3n2)c1	0	0	9.6	0	51	-59
COC(=O)CNC(c1ccccc1)c1cc(C)ccc1NC(=O)c1cccc(Cl)c1 (stereo not given)	0	0	6.89	0	42.8	0
COc1ccc(-c2c(-c3cc(OC)c(OC)c(OC)c3)noc2C)cn1	0	0	6.7	0	33	0
CCOC(=O)c1cnc(-n2nc(C)cc2C)nc1Nc1ccc(OC)cc1	0	0	0	0	-	-
CCCn1c(=O)c(C(=O)NCc2cccnc2)c(O)c2ccccc21	0	0	0	0	-	-
CCN1CCN(c2nc(-c3cccs3)nc3ccccc23)CC1	0	0	7.1	0	43	-40
C[n+]1ccc(C(=O)N/N=C/c2ccco2)cc1	0	0	7.12	0	63.6	-53.9
O=C(O)COc1ccccc1C(Nc1ccccn1)c1cc(Cl)c2cccnc2c1O (stereo not given)	0	0	0	0	-	-
COc1ccc(-n2nc(C(=O)NCC(=O)N3CCN(c4ccccn4)CC3)c3ccccc3c2=O)cc1OC	0	0	0	0	-	-
Cc1ccc(C)c(CSc2nnc(-c3cccs3)n2Cc2ccco2)c1	0	0	7.1	0	60	0
CC(C)CC(C(=O)N1CCc2ccccc2C1)N1C(=O)c2ccccc2C1=O (stereo not given)	0	0	0	0	39	0
O=C(OCN1C(=O)C(=O)c2ccccc21)c1ccc(Cl)cc1	0	0	0	0	-	-
COc1ccc(CNC(=O)Nc2cccc3ccccc23)cc1	0	0	0	0	-	-
ON1C(c2ccc(Cl)cc2Cl)N(O)[C@H]2CCCC[C@H]21 (stereo not given in full)	0	0	0	0	-	-
COc1ccc(-n2c(-c3ccc(Br)cc3)c[n+]3c2CCCCC3)cc1	0	66	11	0	62	0
COc1ccccc1CNC(=O)CCCC(=O)n1ncc2cc(C)ccc21	0	0	0	0	-	-
O=C(NCc1ccccc1Cl)C1CCN(C(=O)c2ccco2)CC1	0	0	0	0	-	-
Cc1cc(=O)oc2c(C)c(OCC(=O)NCCCn3ccnc3)ccc12	0	0	0	0	58	-52
O=C(COc1ccccc1F)Nc1c2c(nn1-c1ccccc1)CS(=O)(=O)C2	0	0	0	0	-	-
Cc1nc(/N=C(\N)NC(=O)c2ccccc2)nc2ccccc12	0	0	0	0	-	-
CCOC(=O)c1c(-c2cccc([N+](=O)[O-])c2)csc1N	0	0	0	0	-	-
Cc1ccccc1C1c2[nH]c3ccccc3c2CCN1CCCn1cccn1 (stereo not given)	0	0	0	0	-	-
SMILES	PolyA inh	T cruzi inh	CHT allo act	CHT block	CHT act confirm	HEK293 MP dye
CCN(CC)CCN(C(=O)c1ccc2ccccc2c1)c1nc2cc3c(cc2s1)OCO3	0	0	0	0	-	-
O=C(N[C@@H]1CCC(=O)N(CC[C@H](Oc2ccccc2)c2ccccc2)CC1)OCc1ccccc1	?	0	0	0	25	0
O=C(NCc1cccc(Cl)c1)c1ccc2ccccc2n1	0	0	0	0	-	-
CO/N=C/C(C#N)=C/c1cc(C(=O)c2ccccc2)cn1C	0	0	0	0	-	-
CCOc1ccc(-c2c(C(=O)N/N=C/c3c[nH]c4ccccc34)nnn2-c2nonc2N)cc1	0	0	0	0	-	-
CN(Cc1ccccc1)c1nc2c(c(=O)n(C)c(=O)n2C)n1CCCc1ccccc1	0	0	8.7	0	25	0
COC(=O)c1ccc(N2CCN(C)CC2)c(NC(=O)COc2ccc(OC)cc2)c1	0	0	9.2	0	69	-65
CCOc1ccc(-c2c[n+]3c(n2-c2ccccc2)CCCCC3)cc1	0	66	7.2	0	15	0
CCN(CC)CCNC(=S)Nc1ccc2nc(N3CCN(C)CC3)cc(C)c2c1	0	0	0	0	45	-24
NC(N)=NC(=O)c1nc(Cl)c(N)nc1N	0	0	7.2	0	18	-41
O=C(O)CCn1nnc2ccccc21	0	0	0	0	-	-
Cc1cccc(Cn2c(N3CCN(C)CC3)nc3c2c(=O)[nH]c(=O)n3C)c1	0	0	0	0	-	-
Cn1c(=O)c2c(ncn2CCCC(=N)N2CCOCC2)n(C)c1=O	0	0	11	0	78	-72
CCCc1nnc(NC(=O)C(CC)OC(=O)c2cc(C)nc3ccccc23)s1 (stereo not given)	0	0	6.3	0	22	0
COc1ccc(C(C(=O)NC2CCCC2)N(C(=O)c2ccco2)c2cc3c(cc2C(C)=O)OCO3)cc1 (stereo not given)	0	0	0	0	-	-
COc1ccc(S(=O)(=O)N2c3ccccc3OCC2C)cc1 (stereo not given)	0	0	7.1	0	32	0
COc1ccc(Nc2cc(Nc3cccc(OC)c3)ncn2)cc1	0	0	0	0	-	-
c1ccc(C[n+]2cccc(-c3ccccc3)c2)cc1	0	0	0	0	-	-
CCOc1ccc(-c2c(C)n([O-])c3c([n+]2=O)CCCCC3)cc1	0	0	0	0	-	-
CCN(CC)S(=O)(=O)c1cccc(NC(=O)CCNC(=O)NC23CC4CC(CC(C4)C2)C3)c1	0	0	0	0	-	-
CCN1/C(=C/C=C/C=C/C=C/c2sc3ccccc3[n+]2CC)Sc2ccccc21	0	0	9.6	0	29	-35
O=C(NCc1cccnc1)c1cccn2c(=O)c3sccc3nc12	0	0	7.8	0	54	-53
O=C(COc1ccccc1)NCC(c1ccco1)N1CCN(c2ccc(F)cc2)CC1 (stereo not given)	0	0	0	0	12.6	0
NC(=O)CN1CCN(CCN2C(=O)c3cccc4cccc(c34)C2=O)CC1	0	0	0	0	43	-33
O=C(c1ccccc1Br)N(Cc1ccccc1)c1ccccc1	0	0	0	0	-	-
Cc1cc[n+](-c2ccccc2)c2ccccc12	0	0	7.02	0	31.9	-44.4
Cc1nc2ccc(Cc3ccc4nc(C)[nH]c4c3)cc2[nH]1	0	?	7.5	0	59	-54
